Screening data deposited in PubChem by several laboratories.
EP2 antag – EP2 receptor (human) inhibition; P43116; C6 glioma cells expressing human EP2, cAMP TR-FRET; cells stimulated with saturating PGE2; inhibition, % at 25 µM; 260,000 tested, 0.52% active; AID 1422;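 active = percent inhibition above 40 after rounding to a whole number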;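 note: rat C6 glioma host cells with rolipram phosphodiesterase inhibitor present; the protocol text gives 20 µM as final concentration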
TbHK1 inh – blocks Trypanosoma brucei hexokinase 1 activity; recombinant TbHK1, G6PDH-coupled NADH A340; inhibition, % at 10 µM; 220,000 tested, 0.11% active;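 active = inhibition of 50% or more in the single-dose primary screen; inactive = inhibition below 50%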
PfG6PD inh – PfG6PD (Plasmodium falciparum) enzyme inhibition. PfGluPho enzyme, NADPH resazurin-diaphorase fluorescence. inhibition, % at 20 µM. 350,000 tested, 0.78% active;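 active = inhibition reaching at least a set limit at 20 µM in the primary screen, cut at about 59% in these data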
PHOSPHO1 inh – PHOSPHO1 (human) inhibition; Q8TCT1; inhibition, % at 13.3 µM; 290,000 tested, 1.1% active; recombinant PHOSPHO1, absorbance phosphatase assay; in the data active = inhibition above about 60%
HKDC1 inhibitor – HKDC1 (human) hexokinase inhibition; Q2TB90; recombinant HKDC1, G6PDH/diaphorase resazurin coupled fluorescence; inhibition, % at 20 µM; 340,000 tested, 0.16% active;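 active = inhibition above about 35% when tested at 20 µM, limit read from the data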
Target sequence (Q2TB90 whole entry, looked up): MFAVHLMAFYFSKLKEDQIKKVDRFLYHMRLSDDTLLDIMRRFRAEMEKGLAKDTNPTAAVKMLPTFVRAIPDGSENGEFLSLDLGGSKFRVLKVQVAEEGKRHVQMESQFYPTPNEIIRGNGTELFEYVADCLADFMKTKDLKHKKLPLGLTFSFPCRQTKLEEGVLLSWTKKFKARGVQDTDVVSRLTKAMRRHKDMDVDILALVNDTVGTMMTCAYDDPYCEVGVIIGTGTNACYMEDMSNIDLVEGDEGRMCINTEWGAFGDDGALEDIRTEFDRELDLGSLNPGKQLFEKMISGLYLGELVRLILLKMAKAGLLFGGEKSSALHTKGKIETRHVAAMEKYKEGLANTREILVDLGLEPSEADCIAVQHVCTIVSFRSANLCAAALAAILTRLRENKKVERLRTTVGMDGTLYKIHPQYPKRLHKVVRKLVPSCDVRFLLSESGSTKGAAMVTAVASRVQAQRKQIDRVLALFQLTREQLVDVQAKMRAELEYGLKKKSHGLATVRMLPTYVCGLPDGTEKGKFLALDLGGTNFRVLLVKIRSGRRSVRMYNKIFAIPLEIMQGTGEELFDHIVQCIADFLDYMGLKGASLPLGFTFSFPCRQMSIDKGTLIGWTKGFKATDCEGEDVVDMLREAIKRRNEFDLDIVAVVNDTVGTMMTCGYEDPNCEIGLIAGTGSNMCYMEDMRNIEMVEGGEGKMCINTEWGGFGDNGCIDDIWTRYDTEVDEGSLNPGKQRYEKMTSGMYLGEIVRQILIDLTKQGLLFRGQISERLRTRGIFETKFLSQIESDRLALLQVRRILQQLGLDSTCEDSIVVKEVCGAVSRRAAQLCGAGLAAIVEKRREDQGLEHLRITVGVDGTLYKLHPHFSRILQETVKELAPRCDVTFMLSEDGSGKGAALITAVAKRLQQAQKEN
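Assay system: in-house recombinant HK5 (HKDC1) enzyme. Input: HKDC1 at 5 µg/mL. Medium: Tris pH 8.0 buffer with MgCl2, Tween-20, BSA, BME. Dosing: single 20 µM dose. Schedule: 90 min reaction incubation at room temperature, dark. Signal: resazurin-to-resorufin fluorescence via G6PDH and diaphorase coupling, 525/613 nm. Controls: DMSO-enzyme wells negative, buffer-substituted wells positive.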
EP2 mod – EP2 receptor (human) modulation; P43116; EP2-expressing cells, cAMP HTRF FRET, PGE2 co-stimulation; induction, % at 25 µM; 260,000 tested, 0.83% active; AID 940;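 active = compounds whose cAMP rise, as percent of the full-agonist control response, exceeds 60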;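 note: rat C6 glioma line stably carrying human EP2 under a CMV promoter; the protocol text gives 20 µM as final concentration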
A number is an active result; – = inactive; · = no result given. An excerpt weighted towards active compounds, which were near 2.5% of everything screened.

SMILES	EP2 antag	TbHK1 inh	PfG6PD inh	PHOSPHO1 inh	HKDC1 inhibitor	EP2 mod
Fc1ccc(-n2cc(-c3ccccc3)c3c(N4CCOCC4)ncnc32)cc1	–	–	–	–	–	62
O=C(NC1CCCCC1)C(c1ccco1)N(C(=O)Cc1cccs1)c1ccc(F)cc1 (stereo not drawn)	–	·	·	·	·	66
Cn1c(=O)c([N+](=O)[O-])c(Cl)c2ccccc21	95	–	–	–	–	–
COc1ccc(NC(=O)c2cc3c(-c4ccc(OC)c(OC)c4)nn(C)c3s2)cc1OC	43	–	–	–	–	–
CCOC(=O)C1=C(N)OC2=C(C(=O)CC(C)(C)C2)C1c1ccc(C)s1 (stereo not drawn)	–	–	–	–	–	–
Cc1ccc(-n2c(N)c(C(=O)N3CCCCC3)sc2=S)cc1	–	–	–	76	–	–
Cc1cc(C)c(C)c(C(=O)CSc2nnc(-c3ccc4[nH]c(C)c(C)c4c3)o2)c1C	–	–	–	61	–	–
N#Cc1c(/N=C/c2ccco2)sc2c1CCC2	–	–	–	–	–	–
COc1ccc(CNC(=O)CSc2nnc3c4c5c(sc4nc(C4CC4)n23)CCCC5)cc1	–	·	·	·	·	–
Cc1cc(/C([O-])=C(/C(=S)Nc2ccc(F)cc2)[n+]2ccccc2)c(C)n1-c1ccc(F)cc1	–	–	–	95.7	–	–
Cc1ccc(C)n1-c1cccc(C(=O)O)c1	–	·	·	78.7	·	–
O=C1CC[C@@H](CN(Cc2ccccc2)Cc2cn[nH]c2-c2cc3ccccc3o2)N1	–	–	–	–	–	–
O=c1oc2ccccc2c(O)c1/C=C1\C=Nc2ccccc21	52	–	–	–	–	–
CCn1c(SCC(=O)c2ccc3ccccc3c2)nnc1-c1ccco1	–	–	–	73	–	–
Cc1ccc(NC(=O)CSc2ncn(-c3ccccc3)n2)cc1C	–	–	–	–	–	–
CCS(=O)(=O)N1Cc2ccccc2CC1C(=O)NC(C)C12CC3CC(CC(C3)C1)C2 (stereo not drawn)	–	–	–	–	–	63
Cc1cc(C(F)F)n2nc(C(=O)Nc3sc4c(c3C(=O)OC(C)C)CCCC4)nc2n1	–	·	·	·	·	67
c1ccc(-c2nc(N3CCCCCC3)c3ccccc3n2)nc1	–	–	–	–	–	61.0
CCn1c(/C=C/c2ccccc2)nc2ccccc21	–	–	–	–	–	–
O=C(NC1CCCCC1)c1sc(=S)n2c1[nH]c(=O)c1ccccc12	–	–	–	75.6	–	–
CC(C)NC[C@@H](O)c1ccc(O)c(O)c1	–	–	–	–	–	80.0
COC(=O)c1cc(Br)c(N)cc1OC	–	–	–	61.0	–	–
Cc1ccc(S(=O)(=O)NNc2ccccc2)c(C)c1	–	–	83	76	–	–
Sc1oc(-c2ccccc2)cc1C=Nc1ccccc1	–	–	–	90.9	–	–
COc1cc2[nH]c(=S)n(Cc3ccco3)c(=O)c2cc1OC	–	–	–	69	–	–
SMILES	EP2 antag	TbHK1 inh	PfG6PD inh	PHOSPHO1 inh	HKDC1 inhibitor	EP2 mod
CCN(CC)CCCNC(=O)c1cnn2c(C(F)F)cc(-c3ccc(C)cc3)nc12	–	·	·	·	·	–
COCCN(CCOC)c1ncnc2c1cnn2-c1ccccc1	–	–	–	–	–	78.4
Cc1ccc(-c2nc(NC(=O)c3nn(C)cc3[N+](=O)[O-])sc2C)cc1C	·	–	–	–	–	–
Cn1ncc(Cl)c1C(=O)N1CCN(c2ccccc2)CC1	·	·	–	–	–	·
COc1ccc(NC(=O)C(C)Sc2ccccc2)cc1 (stereo not drawn)	–	–	–	62	–	–
COc1cc(OC)cc(C(=O)N(Cc2cc3cc4c(cc3[nH]c2=O)OCCO4)C2CCCCC2)c1	–	·	·	·	·	–
O=C(C1CCN(S(=O)(=O)c2ccc(-n3cnnn3)cc2)CC1)N1CCC(Cc2ccccc2)CC1	–	·	·	·	·	–
CCOc1ccc2cc(C#N)c(SCC(=O)c3ccccc3)nc2c1	–	·	·	·	·	–
COc1ccc(OCCc2nnc(N)s2)cc1	–	–	–	62	–	–
CCOC(=O)C(C)Sc1nc(N2CCOCC2)c2c(c1C#N)CC(C)(C)OC2 (stereo not drawn)	·	·	–	·	–	·
Cc1ccc(C(=O)CSc2n[nH]c(C)n2)cc1	–	–	–	92.3	–	–
CCOC(=O)CNC(=O)CSc1nnc(Cn2c(=O)sc3ccccc32)n1C	–	–	–	–	–	–
CCCn1c(SCC(=O)NCc2cccs2)nnc1-c1ccncc1	–	·	·	·	·	–
Cc1ccc(Sc2c(C)[nH]n(C(C)(C)C)c2=O)cc1	–	–	–	–	–	–
CC1CCc2c(nc3nc[nH]n3c2=O)C1 (stereo not drawn)	–	–	–	–	–	–
CCOC(=O)CNC(=O)CSc1nnc(-c2ccco2)n1Cc1ccco1	–	–	–	92	–	–
c1ccc(CCN(Cc2ccccc2)Cc2nc(C3CC3)no2)cc1	–	–	–	–	–	61.9
CCOC(=O)c1c(NC(=S)Nc2ccccc2)sc2c1CCCCC2	52.4	–	–	–	–	–
O=C(Nc1nc(=O)c2ccccc2s1)c1ccc(Cl)cc1	–	–	–	–	–	–
COc1cc(C2SCCCCCCCCCCSC(c3ccc(O)c(OC)c3)SCCCCCCCCCCS2)ccc1O (stereo not drawn)	41.2	·	·	·	·	–
Cc1[nH]c2ccc(-c3nnc(SCC(=O)c4ccc(F)cc4)o3)cc2c1C	–	–	–	87	–	–
COc1ccc2[nH]c(=O)c(CN(Cc3cccnc3)S(=O)(=O)c3ccc4c(c3)OCCO4)cc2c1	–	·	·	·	·	–
O=C(NCc1ccccc1)c1ccc2nc(-c3ccco3)c(-c3ccco3)nc2c1	–	–	–	–	–	–
CN(C)C(=S)SCC(=O)Nc1cccc(C(F)(F)F)c1	–	–	–	67	–	–
COc1ccc(C2=NN(CC(=O)N3CCCC3)C(=O)c3cc4sccc4n3C2)cc1	·	·	·	·	·	–
SMILES	EP2 antag	TbHK1 inh	PfG6PD inh	PHOSPHO1 inh	HKDC1 inhibitor	EP2 mod
CCOC(=O)C1=C(CSc2nc3c(cc2C#N)CN(C)CC3)OC(N)=C(C#N)C1c1ccc(Cl)cc1 (stereo not drawn)	–	–	–	66.7	–	–
Cc1ccc(Cn2cccc(NC(=O)NC3CCCCC3)c2=O)cc1	–	–	–	66.4	–	–
O=C(CSc1nnc(COc2cccc3cccnc23)o1)N1CCCc2ccccc21	–	·	·	·	·	–
CC1(C)Oc2ccc(C(=O)N3CCCC3)cc2N(CC(=O)N2CCCCC2)C1=O	–	·	·	·	·	–
CSc1ncc(C(=O)NC(c2ccccc2)c2cccnc2)cn1 (stereo not drawn)	–	·	·	·	·	–
CCn1c(C)[n+](CCOCC[n+]2c(C)n(CC)c3cc(Cl)c(Cl)cc32)c2cc(Cl)c(Cl)cc21	–	–	–	82.6	–	–
